Results: paper PMC11995402 (ACS infectious diseases, 2025)
In brackets after ≈: the same amount, converted by molar mass. Where two headings read alike, the source gives them in different places.

What was measured:
T. muris [1] = assay: adult whipworm whole-worm motility inhibition assay; type: cell-based, Trichuris muris; conditions: for IC50: motility
A. ceylanicum [2] = assay: adult hookworm whole-worm motility inhibition assay; type: cell-based, Ancylostoma ceylanicum; conditions: motility
PIM-3 = PIM-3 (Homo sapiens, UniProt Q86V86); assay: SelectScreen kinase panel, PIM-3; type: biochemical; conditions: 500 nM
AAK1 = AAK1 (Homo sapiens, UniProt Q2M2I8); assay: SelectScreen kinase panel, AAK1; type: biochemical; conditions: 500 nM
MYLK4 = target: T1, MYLK4 (Homo sapiens, UniProt Q86YV6); assay: SelectScreen kinase panel, MYLK4; type: biochemical; conditions: 500 nM
T1 sequence (Q86YV6 1-388): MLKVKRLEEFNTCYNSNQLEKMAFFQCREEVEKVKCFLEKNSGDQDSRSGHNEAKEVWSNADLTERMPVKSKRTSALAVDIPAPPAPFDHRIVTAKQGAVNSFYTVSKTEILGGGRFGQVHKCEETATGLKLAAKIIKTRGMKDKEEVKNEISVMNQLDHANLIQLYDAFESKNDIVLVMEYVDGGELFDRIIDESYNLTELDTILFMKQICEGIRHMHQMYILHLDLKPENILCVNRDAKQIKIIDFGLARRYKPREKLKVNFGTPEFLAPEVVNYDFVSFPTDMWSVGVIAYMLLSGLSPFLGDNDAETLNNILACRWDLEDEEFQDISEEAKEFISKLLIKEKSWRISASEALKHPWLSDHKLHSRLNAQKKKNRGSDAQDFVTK

STK17A = target: T2, STK17A (Homo sapiens, UniProt Q9UEE5); assay: SelectScreen kinase panel, STK17A; type: biochemical; conditions: 500 nM
T2 sequence (Q9UEE5 1-414): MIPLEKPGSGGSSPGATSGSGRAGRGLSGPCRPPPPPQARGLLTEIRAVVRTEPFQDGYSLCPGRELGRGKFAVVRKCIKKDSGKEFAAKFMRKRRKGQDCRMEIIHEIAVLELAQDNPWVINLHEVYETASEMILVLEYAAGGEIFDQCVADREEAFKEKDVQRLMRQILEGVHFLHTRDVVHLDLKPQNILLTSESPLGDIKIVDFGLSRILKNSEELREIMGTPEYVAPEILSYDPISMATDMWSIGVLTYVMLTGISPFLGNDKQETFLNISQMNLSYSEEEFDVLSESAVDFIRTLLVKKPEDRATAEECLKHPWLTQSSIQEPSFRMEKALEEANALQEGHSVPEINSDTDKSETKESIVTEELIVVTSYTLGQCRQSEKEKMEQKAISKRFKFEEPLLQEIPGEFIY

GSG2 (haspin) = target: T3, GSG2 (haspin) (Homo sapiens, UniProt Q8TF76); assay: SelectScreen kinase panel, GSG2; type: biochemical; conditions: 500 nM
T3 sequence (Q8TF76 1-798): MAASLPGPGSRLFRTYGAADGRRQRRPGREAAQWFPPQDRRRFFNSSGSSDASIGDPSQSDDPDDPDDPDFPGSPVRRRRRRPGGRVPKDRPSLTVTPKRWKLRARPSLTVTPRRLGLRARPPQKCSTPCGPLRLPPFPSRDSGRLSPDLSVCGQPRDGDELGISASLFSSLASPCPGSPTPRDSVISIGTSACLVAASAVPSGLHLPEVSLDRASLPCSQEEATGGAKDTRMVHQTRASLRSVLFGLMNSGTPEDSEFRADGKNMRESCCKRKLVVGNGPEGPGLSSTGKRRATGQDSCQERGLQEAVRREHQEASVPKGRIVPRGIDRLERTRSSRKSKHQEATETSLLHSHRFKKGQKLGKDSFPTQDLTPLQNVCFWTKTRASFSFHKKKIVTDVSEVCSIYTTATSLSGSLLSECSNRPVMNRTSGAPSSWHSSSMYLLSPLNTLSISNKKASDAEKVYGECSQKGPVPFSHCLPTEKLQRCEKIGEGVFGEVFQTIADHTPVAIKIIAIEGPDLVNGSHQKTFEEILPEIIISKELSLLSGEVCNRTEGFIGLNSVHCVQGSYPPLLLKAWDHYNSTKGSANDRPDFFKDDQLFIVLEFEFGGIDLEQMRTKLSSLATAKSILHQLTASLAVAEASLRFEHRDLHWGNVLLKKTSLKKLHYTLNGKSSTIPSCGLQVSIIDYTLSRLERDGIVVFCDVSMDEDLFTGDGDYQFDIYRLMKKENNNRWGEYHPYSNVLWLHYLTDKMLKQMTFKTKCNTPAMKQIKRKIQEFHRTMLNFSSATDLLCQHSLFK

MAPK15 (ERK7) = target: T4, MAPK15 (ERK7) (Homo sapiens, UniProt Q8TD08); assay: SelectScreen kinase panel, MAPK15; type: biochemical; conditions: 500 nM
T4 sequence (Q8TD08 1-544): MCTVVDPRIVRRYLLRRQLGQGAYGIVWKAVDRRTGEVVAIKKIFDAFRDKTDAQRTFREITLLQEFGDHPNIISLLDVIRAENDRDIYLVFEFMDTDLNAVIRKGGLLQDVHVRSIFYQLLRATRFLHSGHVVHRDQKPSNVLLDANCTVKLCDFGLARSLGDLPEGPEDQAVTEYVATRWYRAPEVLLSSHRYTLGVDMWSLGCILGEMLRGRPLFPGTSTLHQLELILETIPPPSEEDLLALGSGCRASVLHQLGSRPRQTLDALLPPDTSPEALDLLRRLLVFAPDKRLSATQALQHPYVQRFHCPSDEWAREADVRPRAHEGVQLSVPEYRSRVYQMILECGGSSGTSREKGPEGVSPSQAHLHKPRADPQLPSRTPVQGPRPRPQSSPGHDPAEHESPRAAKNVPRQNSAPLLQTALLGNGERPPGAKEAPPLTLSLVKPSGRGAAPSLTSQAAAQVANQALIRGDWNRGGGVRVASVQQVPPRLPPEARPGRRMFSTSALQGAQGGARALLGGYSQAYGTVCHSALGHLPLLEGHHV

[3] = kinetic solubility in simulated gastric and intestinal fluid; type: physicochemical
T. muris [4] = system: T. muris; parameters: species or system mice; conditions: mouse, in vivo, po, 100 mg/kg/day
A. ceylanicum [5] = assay: in vivo efficacy in A. ceylanicum-infected hamsters; conditions: 100 mg/kg/day for three days, oral
whipworms = assay: whipworm motility recovery after drug removal; type: cell-based; conditions: 60 μM for 24 h, motility recorded 4 and 24 h after removal
Procedure, shortened: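 Adult T. muris harvested 35 days post-inoculation from Stat6−/− mice, one worm per well in RPMI 1640 (pH 7.2) with 5% FBS, penicillin, streptomycin and amphotericin, at 37 °C and 5% CO2. Worms were exposed to test compound for 24 h, washed, and moved to fresh drug-free medium. Motility inhibition was scored relative to DMSO (0%) after exposure and again 4 and 24 h later.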

MDR1-MDCK II cells = conditions: MDCK-MDR1
HepG2 cells = assay: HepG2 MTT viability assay; conditions: read-out: HEPG2 cells CC50 μM (95% CI) 24 h; MTT viability, 24 h

Sequence of AAK1 (Q2M2I8 whole entry): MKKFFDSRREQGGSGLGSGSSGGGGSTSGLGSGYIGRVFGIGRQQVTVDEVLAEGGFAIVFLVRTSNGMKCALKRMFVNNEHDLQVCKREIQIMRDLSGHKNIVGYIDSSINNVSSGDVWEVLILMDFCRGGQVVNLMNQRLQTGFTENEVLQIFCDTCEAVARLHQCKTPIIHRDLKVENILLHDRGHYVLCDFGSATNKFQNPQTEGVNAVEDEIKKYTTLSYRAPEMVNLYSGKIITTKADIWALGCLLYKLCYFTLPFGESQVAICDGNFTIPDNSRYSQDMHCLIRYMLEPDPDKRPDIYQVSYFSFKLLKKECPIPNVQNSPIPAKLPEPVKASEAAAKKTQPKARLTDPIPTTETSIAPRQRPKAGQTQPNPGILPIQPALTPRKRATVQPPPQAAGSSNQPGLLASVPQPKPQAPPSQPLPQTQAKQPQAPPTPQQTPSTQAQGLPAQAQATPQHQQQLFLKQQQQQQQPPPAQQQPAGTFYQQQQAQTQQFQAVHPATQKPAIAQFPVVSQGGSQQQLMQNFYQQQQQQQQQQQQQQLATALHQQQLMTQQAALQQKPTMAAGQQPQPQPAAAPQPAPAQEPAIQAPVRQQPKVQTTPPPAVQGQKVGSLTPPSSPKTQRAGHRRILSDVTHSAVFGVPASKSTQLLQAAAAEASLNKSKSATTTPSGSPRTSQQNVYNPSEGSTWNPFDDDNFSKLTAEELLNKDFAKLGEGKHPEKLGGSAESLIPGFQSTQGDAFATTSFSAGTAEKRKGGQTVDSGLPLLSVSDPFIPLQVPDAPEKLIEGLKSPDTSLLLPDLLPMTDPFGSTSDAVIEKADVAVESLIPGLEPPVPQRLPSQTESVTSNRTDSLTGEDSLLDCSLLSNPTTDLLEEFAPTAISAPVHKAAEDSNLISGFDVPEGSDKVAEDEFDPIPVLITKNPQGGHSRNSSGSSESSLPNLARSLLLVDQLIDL

Structure (SMILES): CN1CCCN(C(=O)c2cccc(-c3ccc(/C=C4/C(=O)Nc5ccc(Cl)cc54)o3)c2)CC1 [CX-6258]
- worm motility inhibition (in words) (T. muris [1]; adult T. muris, 30 μM (Figure 1)): excellent inhibition
- motility inhibition (T. muris [1]; adult T. muris, 30 μM, relative to DMSO controls): 100%
- IC50 (T. muris [1]; read-out: T. muris IC50 μM (95% CI) 24 h, 24 h): 17.8 µM
- IC50 (T. muris [1]; read-out: T. muris IC50 μM (95% CI) 48 h, 48 h): 14.7 µM
- IC50 (A. ceylanicum [2]; read-out: A. ceylanicum IC50 μM (95% CI) 24 h, 24 h): 31.6 µM
- IC50 (A. ceylanicum [2]; read-out: A. ceylanicum IC50 μM (95% CI) 48 h, 48 h): 5.5 µM
- kinase inhibition PIM-3 (PIM-3): over 80%
- kinase inhibition AAK1 (AAK1): over 80%
- kinase inhibition MYLK4 (MYLK4): over 80%
- kinase inhibition STK17A (STK17A): over 80%
- kinase inhibition GSG2 (haspin) (GSG2 (haspin)): over 80%
- kinase inhibition MAPK15 (ERK7) (MAPK15 (ERK7)): over 80%
- kinetic solubility μM ([3]; SGF (pH = 1.2)): 151 µM (≈ 69.8 µg/mL)
- kinetic solubility μg/mL ([3]; SGF (pH = 1.2)): 69.7 µg/mL (≈ 151 µM)
- times more soluble in SGF than in SIF ([3]; SGF pH 1.2 versus SIF pH 6.8): approximately 30 times
- kinetic solubility μM ([3]; SIF (pH = 6.8)): 5.05 µM (≈ 2.33 µg/mL)
- kinetic solubility μg/mL ([3]; SIF (pH = 6.8)): 2.33 µg/mL (≈ 5.04 µM)
- health, vitality and body weight of treated animals (T. muris [4]): did not affect the visually observed health and vitality of treated animals, nor were any changes in body weight
- reduction of egg number or worm burden (in words) (A. ceylanicum [5]): did not reduce egg number or worm burden
- recovery of whipworm motility after removing the drug (whipworms): no recovery in whipworm motility
- Rank Papp (MDR1-MDCK II cells): low
- mean Papp A to B (MDR1-MDCK II cells): 0.049 10^−6 cm/s
- mean Papp B to A (MDR1-MDCK II cells): 0.0897 10^−6 cm/s
- mean solution recovery % A to B (MDR1-MDCK II cells): 5.4%
- mean solution recovery % B to A (MDR1-MDCK II cells): 20.2%
- CC50 (HepG2 cells): 37.5 µM
